Source: PubChem BioAssay (several laboratories)
PHOSPHO1 block: blocks human PHOSPHO1 phosphatase activity; Q8TCT1; recombinant PHOSPHO1, absorbance phosphatase assay; inhibition, % at 13.3 µM; 290,000 tested, 1.1% active; in the data active means inhibition above about 60%
Lipid droplet: hepatic lipid droplet formation modulation | 240,000 tested, 0.4% active | inhibition, % at 6.5 µM | AML12 mouse hepatocytes, oleate lipid droplets, BODIPY imaging | AID 1656;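 active means lipid droplet intensity inhibited by at least 50%, with more than 500 cells counted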
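Test system: AML12 mouse liver cells; schedule: overnight exposure; technique: high-content imaging of BODIPY-stained droplets and DAPI nuclei; read-out: % inhibition of corrected integrated BODIPY droplet signal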
CHT block: human CHT choline transport inhibition; CHT-expressing cells, membrane potential dye, choline response; hits give low values; B-score at 10 µM; Q9GZV3; 310,000 tested, 0.86% active;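 active means B-score over 3 SD under the library average, and starting fluorescence ratio not unusually high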;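 further: choline stimulus applied at its EC90 after an EC20 pre-addition; B-score computed on integrated fluorescence ratio after choline addition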
Target sequence (Q9GZV3 whole entry, looked up): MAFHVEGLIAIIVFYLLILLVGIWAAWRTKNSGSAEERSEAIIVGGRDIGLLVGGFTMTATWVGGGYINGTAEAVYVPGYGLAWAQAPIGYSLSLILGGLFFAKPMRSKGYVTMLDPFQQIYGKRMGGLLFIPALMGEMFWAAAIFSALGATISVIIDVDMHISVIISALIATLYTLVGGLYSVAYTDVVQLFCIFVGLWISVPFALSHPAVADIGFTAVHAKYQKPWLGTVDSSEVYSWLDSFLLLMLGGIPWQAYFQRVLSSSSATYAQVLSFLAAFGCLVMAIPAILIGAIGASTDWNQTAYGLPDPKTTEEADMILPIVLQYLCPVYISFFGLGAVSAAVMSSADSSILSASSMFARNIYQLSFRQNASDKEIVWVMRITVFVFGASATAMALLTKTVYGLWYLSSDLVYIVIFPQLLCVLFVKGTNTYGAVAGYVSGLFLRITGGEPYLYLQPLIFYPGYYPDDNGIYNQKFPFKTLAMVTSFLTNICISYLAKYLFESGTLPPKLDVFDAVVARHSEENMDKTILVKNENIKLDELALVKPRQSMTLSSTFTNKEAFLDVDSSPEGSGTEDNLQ
HSF-1 act: increases HSF-1 driven luciferase reporter signal; activation, % at 9 µM; AID 504408; NIH3T3-HGL HSF-1 luciferase reporter, MG132, 8 h; 100% = twice DMSO control signal; 300,000 tested, 1.7% active;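 active means mean replicate activation of at least 50% with a set share of replicates each reaching 50%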;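 further: 0% = median of the neutral control wells and 100% = twice that signal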
HSF1 inhib: HSF1 inhibition | NIH3T3-HGL HSE-luciferase, MG132-induced, luminescence 8 h; hits give low values | 300,000 tested, 0.77% active | activity change, negative = inhibition, % at 7.5 µM (by protocol);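 active means more than half of replicate wells show activity change below -50%, luminescence cut by over half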;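 further: luciferase reports HSF-1 transcriptional activity via heat shock element; 0% = median of DMSO wells and -100% = zero luminescence signal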
CHT allo act: allosteric activators of human choline transporter CHT. 310,000 tested, 0.49% active. CHT-expressing cells, membrane potential dye, choline EC20; hits give high values; LV-AA mutant CHT in HEK293 cells. B-score at 10 µM. AID 488977;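 active means initial fluorescence not abnormally high and integrated response B-score, plate-corrected, over 3 SD above library mean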
* = called active by the depositor; i = inactive; ? = inconclusive; nt = not tested or not shown. Compounds with a hit are over-represented: about 4.9% of the library has one in this group of screens.

SMILES	PHOSPHO1 block	Lipid droplet	CHT block	HSF-1 act	HSF1 inhib	CHT allo act
COc1ccc(Cl)cc1-n1c(N)c(C(N)=O)sc1=S	100*	nt	i	-3	-1	i
COc1ccc(-c2cc(C(=O)O)c3c(C)nn(-c4ccccn4)c3n2)cc1	-129	nt	i	-6	-2	i
CCOC(=O)C1(CCOC)CCN(C(=O)c2sccc2C)CC1	24	-5	i	13	-4	i
Cc1cc(C)c(CSc2ncc(-c3ccc([N+](=O)[O-])cc3)[nH]2)c(C)c1	6	nt	i	17	8	i
CC(CCCC(C)(C)O)CC1C2=C(CCCC2=O)OC2=C1C(=O)CCC2 (stereo not given)	5	-17	i	-9	-8	i
CC(=O)c1c(Cl)nc2ccc(Br)cc2c1-c1ccccc1	14	6	i	31	12	i
COC(=O)c1ccccc1NC(=O)CSc1nnnn1-c1ccc(C)cc1C	6	18	i	-3	-4	i
N/C(=N\c1nc2c(c(=O)[nH]1)CCC2)Nc1cccc(Cl)c1	-12	2	i	32	2	i
CC(C)C(NC(=O)COc1ccc2ccccc2c1)C(=O)N/N=C/C=C/c1ccccc1 (stereo not given)	93*	6	i	5	2	i
CCCOc1ccc(/C=N/Nc2cccc([N+](=O)[O-])c2)c(O)c1	16	9	i	6	17	i
O=C(Nc1ccc2c(c1)OCCO2)C(=S)NCc1ccccc1	28	-6	i	68*	45	i
CCCCSc1nnc2c(n1)[nH]c1ccccc12	19	-2	i	?	23	i
O=C1CCC/C(=N\NC(=O)c2ccc(COc3ccccc3-c3ccccc3)cc2)C1	12	2	i	72*	31	i
COc1ccc(-c2nc3cc(C)ccn3c2NCc2ccc3c(c2)OCO3)cc1	28	-2	i	55*	21	i
CCc1ccccc1NC(=O)NCc1cccnc1	43	6	i	-8	-4	i
O=C(Cn1nnc(-c2ccccc2)n1)NNC(=O)c1cccc([N+](=O)[O-])c1	32	2	i	-7	-9	i
Cc1cc(SCC(=O)Nc2ncc(Cl)cc2Cl)nc2ccccc12	-4	10	i	54*	32	i
Fc1ccc(NC(=S)NN=C2CCCCCC2)cc1	100*	nt	i	8	4	i
CCc1ccc(NC(=S)NC(=O)c2c(-c3ccccc3Cl)noc2C)cc1	28	-7	i	4	-1	i
CCc1ccc(CCC(=O)Nc2ccc(C)c(C)c2)o1	13	-4	i	24	19	i
O=C(Nc1cccc2ccccc12)c1ccc([N+](=O)[O-])o1	-3	-20	i	72*	58	i
CCC1=NN(C(=O)c2ccc(Br)cc2)C(O)(c2ccccc2)C1 (stereo not given)	-5	7	i	20	19	i
CCOC(=O)N1CCC(N2CCN(S(=O)(=O)c3ccc(Cl)cc3)CC2)CC1	-9	3	i	1	1	i
CN1C(=O)C(C)(C)c2cc(S(=O)(=O)N3CCC(C(=O)NCc4ccc(Cl)cc4)CC3)ccc21	12	-27	i	66*	37	i
COCCNC(=O)CSc1c2c(nc3ccc(Cl)cc13)CCCC2	-21	-8	i	107*	51	i
SMILES	PHOSPHO1 block	Lipid droplet	CHT block	HSF-1 act	HSF1 inhib	CHT allo act
CCN(Cc1ccccc1)C(=O)C1CCN(Cc2ccc(SC)cc2)CC1	49	-7	i	-11	-1	i
O=C(NC(=S)N1CCN(C/C=C/c2ccccc2)CC1)c1ccc(Cl)nc1	12	-14	i	69*	38	i
Cc1nn(-c2ccccc2)c(N)c1C(O)(CSc1nccn1C)C(F)(F)F (stereo not given)	16	-11	i	-91	-91*	i
S=C(NCc1ccco1)N1CCN(c2cccc(Cl)c2)CC1	-102	0	i	54*	44	i
CCN(Cc1ccccc1)C(c1ccc(C)cc1)c1nnnn1C(C)(C)C (stereo not given)	23	-24	i	nt	nt	i
CC1=NN(c2cccc(C(=O)O)c2)C(=O)/C1=C\C=C/c1ccccc1	-5	-7	nt	100*	74	nt
O=c1[nH][nH]c2cc(=O)n(-c3cccc(C(F)(F)F)c3)nc12	19	2	i	52*	8	i
Cc1cccc(CS(=O)(=O)c2ncc(Cl)c(C(=O)Nc3c(C)cccc3C)n2)c1	55	-36	i	482*	430	i
CCOc1cc(/C=N/NC(=O)COc2ccc(C)cc2)ccc1OC(=O)c1cccs1	60*	nt	i	33	9	i
O=C(CNC(=O)C1CCCCC1)NC1=NCCS1	6	nt	i	-90	-88*	i
CCN(CC)CCNC(=O)CCCCn1c(=S)[nH]c2c([nH]c3ccc(OC)cc32)c1=O	95*	nt	i	-5	-10	i
Cc1csc(N/N=C/c2ccc([N+](=O)[O-])cc2)n1	-6	-2	i	-11	-5	i
CCCc1ccc(-c2cc(C(=O)NCCc3ccc(S(N)(=O)=O)cc3)c3ccccc3n2)cc1	9	nt	i	85*	41	i
O=c1c2ccccc2oc2cc(C#Cc3ccccn3)ccc12	nt	nt	i	63*	40	i
Cc1c(Cl)cccc1NC(=S)N1CCN(C(=O)c2ccco2)CC1	47	2	i	-5	-3	i
Cc1ccc2cc(C)c(SCC(=O)NCC3CCCO3)nc2c1 (stereo not given)	15	-26	i	-2	-1	i
OCC(O)C(O)CC1SCCS1 (stereo not given)	nt	nt	nt	6	6	nt
O=C(CC1SC(=O)N(c2ccccc2)C1=O)Nc1ccc(Cl)cc1 (stereo not given)	36	-25	i	6	24	i
Cc1occc1C(=O)Nc1ccc(OCc2ccccc2)cc1	17	22	i	56*	39	i
COc1ccc(/C=N/NC(=O)c2cccnc2)c(C(=O)O)c1OC	15	nt	i	73*	29	i
O=C(N/N=C\c1cn[nH]c1-c1ccccc1)c1ccc([N+](=O)[O-])cc1	6	-8	i	-13	-6	i
COc1cccc(NC(=O)c2sc3nc4n(c(=O)c3c2C)CCC4)c1	-4	-9	i	42	30	i
CCC(CC)C(=O)c1c[nH]c(C(=O)O)c1	28	10	i	6	-4	i
O=C(Nc1ccccc1)c1ccc2nc(-c3ccco3)c(-c3ccco3)nc2c1	-17	-4	i	56*	22	i
Nc1cc(Cl)ccc1Oc1ccccc1	50	nt	i	19	1	i
